Shown are actives, neighbours in structure and some others; about 3.7% of the full set was active somewhere.
MPTP inh: permeability transition pore inhibition; isolated mouse mitochondria, Ca2+ swelling absorbance, 30 min; inhibition, % at 10 µM; 360,000 compounds, 1.4% hits; AID 602449;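 active = inhibition of 50% or more, scaled per plate between neutral and stimulator controls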;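 note: 0% = DMSO wells given calcium and 100% = 1 mM EGTA wells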
aDG glyco up: alpha-DG glycosylation activation; Pro5-aDG cells, alpha-DG glycosylation AlphaScreen (IIH6); 0% Pro5, 100% B10-LARGE cell signal; activation, % at 10 µM; 360,000 compounds, 0.22% hits; AID 624168;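 active = activation of at least 8% versus controls, or a plate z-score of at least 8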;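 note: Pro5 are CHO cells carrying HIG-tagged alpha-DG that lacks glycosylation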
procasp3 activ: activates human procaspase-3. recombinant procaspase-3 D3A, Ac-DEVD-pNA absorbance 405 nm. AID 463141. activation, % at 8.5 µM. 330,000 compounds, 0.11% hits. P42574;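 active = activation above the mean of all tested compounds plus 3 SD, cut at about 21% in these data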;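 note: 0% = DMSO alone and 100% = DMSO wells spiked with extra 5 µM PC-3 D3A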
Target sequence (P42574 whole entry D9A/D28A/D175A): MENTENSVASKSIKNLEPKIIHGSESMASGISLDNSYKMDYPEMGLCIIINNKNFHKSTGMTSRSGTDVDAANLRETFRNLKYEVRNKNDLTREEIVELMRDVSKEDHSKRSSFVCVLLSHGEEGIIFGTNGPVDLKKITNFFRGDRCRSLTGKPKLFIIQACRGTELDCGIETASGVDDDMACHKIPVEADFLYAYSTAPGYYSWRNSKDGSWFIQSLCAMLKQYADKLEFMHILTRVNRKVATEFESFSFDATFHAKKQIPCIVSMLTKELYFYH
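System: Procaspase-3 D3A mutant. Medium: Zinc-free 300 mM NaCl, 50 mM HEPES, 0.01% Triton X-100. Schedule: 1 h preincubation plus 2 h reaction at 25 °C. Measured by: 405 nm absorbance of p-nitroaniline, reads at 0 and 120 min. Read-out: percent activation relative to control range.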
proCasp7 act: counter-screen for procaspase-3 activators: activators of human procaspase-7; AID 463210; recombinant procaspase-7, Ac-DEVD-pNA absorbance 405 nm; D23A/D198A/D206A triple mutant, cannot self-cleave; scale: DMSO 0, 5 µM enzyme 100; activation, % at 8.5 µM; P55210; 330,000 compounds, 0.093% hits;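 active = percent activation above the screen-wide mean plus 3 SD, cut at about 25% in these data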
Target sequence (P55210 whole entry D23A/D198A/D206A): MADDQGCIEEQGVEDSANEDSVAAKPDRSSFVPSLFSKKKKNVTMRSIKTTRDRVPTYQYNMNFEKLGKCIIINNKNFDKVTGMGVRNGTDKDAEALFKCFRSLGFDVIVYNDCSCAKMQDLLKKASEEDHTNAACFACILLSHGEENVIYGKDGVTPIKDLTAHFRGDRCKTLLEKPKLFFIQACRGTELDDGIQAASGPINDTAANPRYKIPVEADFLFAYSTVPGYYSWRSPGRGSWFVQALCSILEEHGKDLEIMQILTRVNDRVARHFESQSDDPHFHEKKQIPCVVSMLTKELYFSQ
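Replicates: singlicate. Assay system: Procaspase-7 triple mutant (PC-7 D3A). Signal: 405 nm absorbance of p-nitroaniline. Times: 1 h preincubation, 2 h reaction. Buffer or medium: Zinc-free HEPES pH 7.4 with 300 mM NaCl, 0.01% Triton X-100. Also added: DEVD-pNA substrate. Benchmarks: DMSO wells as 0%, DMSO with 5 µM added PC-7 as 100%.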
GRIN3A LBD mod: NR3A (human) ligand-binding domain modulation; NR3A LBD differential scanning fluorimetry, Tm shift; 0% = protein alone, 100% = glycine-bound protein; Tm shift relative to glycine control, % at 25 µM; 340,000 compounds, 2.5% hits; AID 1259313;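 active = melting temperature shift of at least 10% of the positive control shift, at one fixed dose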
PC3 D3A act: counter-screen for dual procaspase-3/7 activators: human procaspase-3 activation; shares compounds with proCasp7 act; recombinant PC-3 D3A, Ac-DEVD-pNA absorbance 405 nm; aspartates 9, 28, 175 changed to alanine; 100% = enzyme control; activation, % at 8.5 µM; 290 tested, under 10 active; AID 493114;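 active = mean percent activation across triplicates above a set limit taken from the earlier primary procaspase-3 screen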;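 note: 0% = DMSO wells and 100% = DMSO wells with 5 µM added PC-3 D3A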
PC7 dual conf: procaspase-7 (human) activation, dual activator confirmation; shares compounds with proCasp7 act; recombinant procaspase-7, Ac-DEVD-pNA absorbance 405 nm; D23A/D198A/D206A mutant that cannot self-cleave; activation, % at 8.5 µM; 290 tested, under 10 active;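 active = mean activation above a set limit carried over from the earlier primary screen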;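 note: 0% = DMSO only and 100% = DMSO with added 5 µM PC-7 enzyme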
Numbers without * were called inactive; x = no result shown.

SMILES	MPTP inh	aDG glyco up	procasp3 activ	proCasp7 act	GRIN3A LBD mod	PC3 D3A act	PC7 dual conf
O=C(NC(=O)c1ccccc1O)c1ccc(C(F)(F)F)cc1	46	0	-2	-4	0	x	x
Cc1cccc(Cl)c1NC(=O)N1CCN(c2ccnc3cc(Cl)ccc23)CC1	14	0	-3	6	0	x	x
Cc1ccc(S(=O)(=O)N2[C@H](CC(=O)OCc3ccccc3)OC[C@@H]2C(C)C)cc1	0	0	x	x	x	x	x
COc1cc(/C=C/C(=O)Nc2nc3ccc(S(=O)(=O)N(C)C)cc3s2)cc(OC)c1OC	4	0	-18	35*	1	-30	-35
c1ccc(Cn2c(-c3ccco3)nc3nc4ccccc4nc32)cc1	-4	0	12	46*	5	-31	-36
Cc1c(CCC(=O)NCCCN2CCCC2=O)c(=O)oc2c(C)c(O)ccc12	7	0	28*	26*	1	-30	-36
N#Cc1c(N)n(C2CCCCC2)c2nc3ccccc3nc12	1	1	13	62*	-18	-29	-36
CC(NC(=O)Nc1cccnc1)(C(F)(F)F)C(F)(F)F	2	0	5	-6	-1	x	x
O=C(COC(=O)c1ccc(F)cc1Cl)NC1CCCCCCC1	-4	0	9	5	-1	x	x
COc1ccc(OC)c(CNC(=O)CCN2C(=O)COc3ccccc32)c1	1	0	-3	-11	0	x	x
CCN(CC)c1ccc(-c2nn3c(-c4ccccc4OC)nnc3s2)cc1	18	0	-1	33*	0	-31	-36
CC(C)OC(=O)CC(=O)CSc1nc2c(cc1C#N)CCCCCC2	2	0	62*	75*	-2	-29	-27
O=c1oc2cc(O)ccc2c2oc3cc(O)ccc3c12	0	0	-1	26*	7	-28	-36
CC(=O)C1CCC2C3CC=C4N(C)C(=O)CCC4(C)C3CCC12C (stereo unspecified)	0	0	x	x	0	x	x
CC(=O)Nc1cccc(C(=O)Nc2ccccc2C(=O)O)c1	0	0	6	-7	-2	x	x
CCCCCn1cnc2sc(CC)cc2c1=O	0	0	0	0	8	x	x
CCCc1cc(=O)n2[nH]c(C)c(-c3ccccc3)c2n1	-5	0	4	7	1	x	x
COc1c(CC=C(C)C)c(O)cc2oc(=O)c3c4ccc(O)cc4oc3c12	3	0	27*	27*	10	-29	-35
Fc1cc(F)c(F)c(SCn2cc(Br)cn2)c1F	-1	0	x	x	1	x	x
Cc1nnc(NC(=O)c2c(-c3ccccc3)noc2C)s1	-3	0	5	26*	0	1	-1
COc1cc(C(=O)OCC(=O)Nc2ccccc2C(=O)NC2CC2)c([N+](=O)[O-])cc1OC	0	0	6	1	0	x	x
C=CC[C@H](CC(=O)N(CCO)Cc1ccccc1)C(=O)NCCOC(=O)[C@H](CC=C)CC(=O)OC(C)(C)C	-1	0	-2	-1	-3	x	x
Cc1c(CCC(=O)NC2CC2)c(=O)oc2c(C)c(O)ccc12	1	0	28*	27*	-2	-30	-36
CCN(CC)c1ccc(/C=N/NC(=S)NCc2ccc(OC)cc2)cc1	8	0	44*	37*	-1	-30	-30
COc1ccc(N(C(=O)c2snc(C(N)=O)c2N)C(C(=O)NCc2ccc(F)cc2)c2ccc(C)o2)c(OC)c1 (stereo unspecified)	1	0	5	26*	2	2	2
SMILES	MPTP inh	aDG glyco up	procasp3 activ	proCasp7 act	GRIN3A LBD mod	PC3 D3A act	PC7 dual conf
S=C(NCCCc1ccccc1)Nc1ccccc1	0	0	x	x	-9	x	x
Nc1c(Cl)cc(C(=O)NC2CC2)cc1Cl	0	2	x	x	0	x	x
NC(=O)c1nsc(C(=O)N(c2ccccc2F)C(C(=O)NCc2ccccc2)c2ccc(O)cc2)c1N (stereo unspecified)	0	1	18	34*	-12	-28	-36
COc1ccc(OC)c2sc(N3CCCCC3)nc12	0	0	-1	28*	2	5	-2
COc1ccc([N+](=O)[O-])cc1N(CC(O)CN1C(=O)NC(C)(C)C1=O)S(=O)(=O)c1ccc(C)cc1 (stereo unspecified)	1	0	x	x	x	x	x
C=CCNc1nc(N)c(C(=C(C#N)C#N)c2ccc(Br)cc2)s1	2	0	12	105*	-10	-28	-35
COc1ccc(C2CC(c3ccccc3)=NN2c2ccc(S(N)(=O)=O)cc2)cc1 (stereo unspecified)	1	2	28*	51*	-1	-28	-35
COc1ccc(C=NNC(=S)NN=Cc2ccc(OC)c(OC)c2)cc1OC	0	0	x	x	-26	x	x
Cc1[nH]c2ccccc2c1/C=N/NC(N)=S	2	0	-9	-3	-1	x	x
CC(=O)Nc1cccc(-c2csc(C(O)c3ccc(F)c(F)c3)n2)c1 (stereo unspecified)	1	0	x	x	x	x	x
COc1ccc(Cl)cc1C(=O)Nc1ccc(OCC(=O)N2CCOCC2)cc1	0	0	x	x	0	x	x
Cc1n[nH]c(=O)c2c(NC(=O)CSc3c(Cl)cccc3Cl)oc(C)c12	-2	0	-6	-12	2	x	x
Cc1cc(C(=O)NC(CC(C)C)C(=O)O)cc(C)c1[N+](=O)[O-] (stereo unspecified)	1	0	10	26*	-2	3	1
Cc1nn(-c2ccccc2)c(Cl)c1/C=N/O	1	0	10	-4	0	x	x
O=C(NN=Cc1c[nH]c2ccccc12)NN=Cc1c[nH]c2ccccc12	3	0	x	x	x	x	x
